≈ marks a conversion by molar mass, not a printed value.
Assays:
[1] = Cytotoxicity against mouse LM3 cells by tetrazolium salt based quantitative colorimetric assay; assay type: functional, cell-based
HeLa = experiment: Cytotoxicity against human HeLa cells by tetrazolium salt based quantitative colorimetric assay; assay type: functional, cell-based
[2] = Cytotoxicity against human L02 cells by tetrazolium salt based quantitative colorimetric assay; assay type: functional, cell-based
SW480 = experiment: Cytotoxicity against human SW480 cells by tetrazolium salt based quantitative colorimetric assay; assay type: functional, cell-based
Vibrio parahaemolyticus = experiment: Antimicrobial activity against Vibrio parahaemolyticus QDIO-8 by XTT assay; assay type: functional
How it was run: (§1)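 Bacterial panel of two human-pathogenic and seven aquacultural strains, run by a previously described method. Chloramphenicol served as the positive control against bacteria.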

Gaeumannomyces graminis = experiment: Antimicrobial activity against Gaeumannomyces graminis QDAU-3 by XTT assay; assay type: functional
How it was run: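 Plant-pathogenic fungus strain QDAU-3 was obtained from Qingdao Agricultural University and tested by a previously described method. Amphotericin B was the positive control against fungi.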

A549 = experiment: Cytotoxicity against human A549 cells by tetrazolium salt based quantitative colorimetric assay; assay type: functional, cell-based
MCF7 = experiment: Cytotoxicity against human MCF7 cells by tetrazolium salt based quantitative colorimetric assay; assay type: functional, cell-based
DU-145 = experiment: Cytotoxicity against human DU145 cells by tetrazolium salt based quantitative colorimetric assay; assay type: functional, cell-based
Aeromonas hydrophila = experiment: Antimicrobial activity against Aeromonas hydrophila QDIO-1 by XTT assay; assay type: functional; how it was run: as §1
Artemia salina = experiment: Cytotoxicity in brine shrimp; assay type: functional; settings: read-out: LD50 (the source's name)
HepG2 = experiment: Cytotoxicity against human HepG2 cells by tetrazolium salt based quantitative colorimetric assay; assay type: functional, cell-based
Staphylococcus aureus = experiment: Antimicrobial activity against Staphylococcus aureus EMBLC-2 by XTT assay; assay type: functional; how it was run: as §1
NCI-H446 = experiment: Cytotoxicity against human NCI-H446 cells by tetrazolium salt based quantitative colorimetric assay; assay type: functional, cell-based
U-251 = experiment: Cytotoxicity against human U251 cells by tetrazolium salt based quantitative colorimetric assay; assay type: functional, cell-based
Vibrio harveyi = experiment: Antimicrobial activity against Vibrio harveyi QDIO-7 by XTT assay; assay type: functional; how it was run: as §1
SW1990 = experiment: Cytotoxicity against human SW1990 cells by tetrazolium salt based quantitative colorimetric assay; assay type: functional, cell-based
[3] = Cytotoxicity against human HuH7 cells by tetrazolium salt based quantitative colorimetric assay; assay type: functional, cell-based; settings: Huh-7
[4] = Cytotoxicity against human SGC7901 cells by tetrazolium salt based quantitative colorimetric assay; assay type: functional, cell-based; settings: SGC-7901

Compound | IC50 [1] | IC50 (HeLa) | IC50 [2] | IC50 (SW480) | MIC (Vibrio parahaemolyticus) | MIC (Gaeumannomyces graminis) | IC50 (A549) | IC50 (MCF7) | IC50 (DU-145) | MIC (Aeromonas hydrophila) | LC50 (Artemia salina) | IC50 (HepG2) | MIC (Staphylococcus aureus) | IC50 (NCI-H446) | IC50 (U-251) | MIC (Vibrio harveyi) | IC50 (SW1990) | IC50 [3] | IC50 [4]
COc1ccc([C@@H]2SS[C@@]34C[C@]5(O)[C@H](Cl)C=C[C@@H](O)[C@@H]5ON3C(=O)[C@@H]2N(C)C4=O)c(O)c1OC | > 10 µM | > 10 µM | > 10 µM | > 10 µM | 8 µg/mL (≈ 15.1 µM) | 16 µg/mL (≈ 30.1 µM) | > 10 µM | > 10 µM | > 10 µM | 8 µg/mL (≈ 15.1 µM) | 4.8 µM | > 10 µM | 8 µg/mL (≈ 15.1 µM) | > 10 µM | > 10 µM | 32 µg/mL (≈ 60.3 µM) | > 10 µM | > 10 µM | > 10 µM
COc1ccc([C@@H]2SS[C@@]34C[C@]5(O)[C@H](O)C=C[C@@H](O)[C@@H]5ON3C(=O)[C@@H]2N(C)C4=O)c(O)c1OC | > 10 µM | > 10 µM | > 10 µM | > 10 µM |  |  | > 10 µM | > 10 µM | > 10 µM |  |  | > 10 µM | 64 µg/mL (≈ 125 µM) | > 10 µM | > 10 µM |  | > 10 µM | > 10 µM | > 10 µM
C=C(C)[C@H]1[C@H](OC(C)=O)C[C@H](C)[C@@]12CC=C(C)[C@@H](O)C2 | > 10 µM | > 10 µM | > 10 µM | > 10 µM |  |  | > 10 µM | > 10 µM | > 10 µM |  |  | > 10 µM |  | > 10 µM | > 10 µM |  | > 10 µM | > 10 µM | > 10 µM
C=C(C)[C@H]1[C@H](OC(C)=O)C[C@H](C)[C@@]12CC=C(CO)[C@@H](O)C2 | > 10 µM | > 10 µM | > 10 µM | > 10 µM |  |  | > 10 µM | > 10 µM | > 10 µM |  |  | > 10 µM |  | 5 µM | > 10 µM |  | > 10 µM | > 10 µM | > 10 µM
COc1cc2c(c(OC)c1OC)-c1ccc(OC)c(=O)cc1[C@@H](NC(C)=O)CC2 [COLCHICINE] |  |  |  |  |  |  |  |  |  |  | 8.1 µM |  |  |  |  |  |  |  | 

— ChEMBL document CHEMBL3580658, “Bisthiodiketopiperazines and Acorane Sesquiterpenes Produced by the Marine-Derived Fungus Penicillium adametzioides AS-53 on Different Culture Media” (J Nat Prod, 2015)
